# Data as given in ChEMBL document CHEMBL1142962, “Antiproliferative prenylated stilbenes and flavonoids from Macaranga alnifolia from the Madagascar rainforest” (J Nat Prod, 2007).
# Legend:
# BT-549 = assay: Growth inhibition of BT549 cells; type: functional; conditions: Homo sapiens
# T47D = assay: Growth inhibition of T47D cells; type: functional; conditions: Homo sapiens
# Method in brief: (§1)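 Tested in the NCI 60 human tumour cell line screen, which was run by NCI. The value for each line is the GI50, the concentration giving 50% growth inhibition. Results are also shown as a mean graph across the full panel.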
# OVCAR-3 = assay: Growth inhibition of OVCAR-3 cells; type: functional; conditions: Homo sapiens
# OVCAR-4 = assay: Growth inhibition of OVCAR4 cells; type: functional; conditions: Homo sapiens
# OVCAR-8 = assay: Growth inhibition of OVCAR8 cells; type: functional; conditions: Homo sapiens; method in brief: as §1
# SK-OV-3 = assay: Growth inhibition of SKOV3 cells; type: functional; conditions: Homo sapiens
# MOLT-4 = assay: Growth inhibition of MOLT4 cells; type: functional; conditions: Homo sapiens; method in brief: as §1
# SF-295 = assay: Growth inhibition of SF295 cells; type: functional; conditions: Homo sapiens; method in brief: as §1
# A498 = assay: Growth inhibition of A498 cells; type: functional; conditions: Homo sapiens; method in brief: as §1
# CAKI-1 = assay: Growth inhibition of CAKI1 cells; type: functional; conditions: Homo sapiens; method in brief: as §1
# CCRF-CEM = assay: Growth inhibition of CCRF-CEM cells; type: functional; conditions: Homo sapiens; method in brief: as §1
# K562 = assay: Growth inhibition of K562 cells; type: functional; conditions: Homo sapiens; method in brief: as §1
# RPMI-8226 = assay: Growth inhibition of RPMI8226 cells; type: functional; conditions: Homo sapiens
# A549 = assay: Growth inhibition of A549/ATCC cells; type: functional; conditions: Homo sapiens
# EKVX = assay: Growth inhibition of EKVX cells; type: functional; conditions: Homo sapiens; method in brief: as §1
# HOP-62 = assay: Growth inhibition of HOP62 cells; type: functional; conditions: Homo sapiens
# HOP-92 = assay: Growth inhibition of HOP92 cells; type: functional; conditions: Homo sapiens
# NCI-H23 = assay: Growth inhibition of NCI-H23 cells; type: functional; conditions: Homo sapiens
# NCI-H322M = assay: Growth inhibition of NCI-H322M cells; type: functional; conditions: Homo sapiens
# NCI-H460 = assay: Growth inhibition of NCI-H460 cells; type: functional; conditions: Homo sapiens
# NCI-H522 = assay: Growth inhibition of NCI-H522 cells; type: functional; conditions: Homo sapiens; method in brief: as §1
# HCC 2998 = assay: Growth inhibition of HCC2998 cells; type: functional; conditions: Homo sapiens
# HCT-116 = assay: Growth inhibition of HCT116 cells; type: functional; conditions: Homo sapiens
# HCT-15 = assay: Growth inhibition of HCT15 cells; type: functional; conditions: Homo sapiens
# [1] = test system: A2780 (human ovarian cancer); assay: Antiproliferative activity against drug-sensitive human A2780 cells
# [2] = read-out: Log LC50 (the source's name) (converted)
compound,measurement,setting,value
COc1cc(/C=C/c2cc(O)c(CC=C(C)C)c(O)c2)cc2c1O[C@]1(C)C[C@@H](O)[C@@H](O)C(C)(C)[C@H]1C2 [SCHWEINFURTHIN E],GI50,BT-549,1510 nM
same,CC50,BT-549; [2],> 100 µM
same,TGI,BT-549; read-out: Log TGI (converted),13.2 µM
same,GI50,T47D,3.24 µM
same,CC50,T47D; [2],> 100 µM
same,TGI,T47D; read-out: Log TGI (converted),> 100 µM
same,GI50,OVCAR-3; read-out: GI50,2.2 µM
same,CC50,OVCAR-3; [2],24 µM
same,TGI,OVCAR-3; read-out: Log TGI (converted),8.32 µM
same,GI50,OVCAR-3; read-out: pGI50 (converted),6.17 µM
same,LC50,OVCAR-4,> 100 µM
same,GI50,OVCAR-4; read-out: GI50,2200 nM
same,TGI,OVCAR-4; read-out: Log TGI (converted),9.33 µM
same,GI50,OVCAR-4; read-out: pGI50 (converted),575 nM
same,GI50,OVCAR-8; read-out: GI50,2200 nM
same,CC50,OVCAR-8; [2],> 100 µM
same,TGI,OVCAR-8; read-out: Log TGI (converted),6.76 µM
same,GI50,OVCAR-8; read-out: pGI50 (converted),2510 nM
same,LC50,SK-OV-3,93.3 µM
same,GI50,SK-OV-3; read-out: GI50,2200 nM
same,TGI,SK-OV-3; read-out: Log TGI (converted),11 µM
same,GI50,SK-OV-3; read-out: pGI50 (converted),2750 nM
same,GI50,MOLT-4; read-out: GI50,< 10 nM
same,CC50,MOLT-4; [2],> 100 µM
same,TGI,MOLT-4; read-out: Log TGI (converted),< 10 nM
same,TGI,MOLT-4; read-out: TGI,< 10 nM
same,GI50,MOLT-4; read-out: pGI50 (converted),< 10 nM
same,GI50,SF-295,< 10 nM
same,TGI,SF-295,< 10 nM
same,LC50,A498,> 100 µM
same,GI50,A498; read-out: GI50,< 10 nM
same,TGI,A498; read-out: Log TGI (converted),< 10 nM
same,TGI,A498; read-out: TGI,< 10 nM
same,GI50,A498; read-out: pGI50 (converted),< 10 nM
same,GI50,CAKI-1; read-out: GI50,< 10 nM
same,CC50,CAKI-1; [2],550 nM
same,TGI,CAKI-1; read-out: Log TGI (converted),< 10 nM
same,TGI,CAKI-1; read-out: TGI,< 10 nM
same,GI50,CAKI-1; read-out: pGI50 (converted),< 10 nM
same,GI50,CCRF-CEM,< 10 nM
same,CC50,CCRF-CEM; [2],> 100 µM
same,TGI,CCRF-CEM; read-out: Log TGI (converted),10 µM
same,GI50,K562,< 10 nM
same,TGI,K562; read-out: Log TGI (converted),692 nM
same,GI50,RPMI-8226,< 10 nM
same,CC50,RPMI-8226; [2],> 100 µM
same,TGI,RPMI-8226; read-out: Log TGI (converted),52.5 nM
same,GI50,A549,< 10 nM
same,CC50,A549; [2],> 100 µM
same,TGI,A549; read-out: Log TGI (converted),12.6 µM
same,GI50,EKVX,2140 nM
same,CC50,EKVX; [2],> 100 µM
same,TGI,EKVX; read-out: Log TGI (converted),28.2 µM
same,GI50,HOP-62,< 10 nM
same,CC50,HOP-62; [2],7.76 µM
same,TGI,HOP-62; read-out: Log TGI (converted),75.9 nM
same,GI50,HOP-92,794 nM
same,CC50,HOP-92; [2],> 100 µM
same,TGI,HOP-92; read-out: Log TGI (converted),5.13 µM
same,GI50,NCI-H23,240 nM
same,CC50,NCI-H23; [2],13.8 µM
same,TGI,NCI-H23; read-out: Log TGI (converted),2340 nM
same,GI50,NCI-H322M,288 nM
same,CC50,NCI-H322M; [2],13.8 µM
same,TGI,NCI-H322M; read-out: Log TGI (converted),2240 nM
same,GI50,NCI-H460,151 nM
same,CC50,NCI-H460; [2],> 100 µM
same,TGI,NCI-H460; read-out: Log TGI (converted),> 100 µM
same,GI50,NCI-H522,2000 nM
same,CC50,NCI-H522; [2],> 100 µM
same,TGI,NCI-H522; read-out: Log TGI (converted),> 100 µM
same,GI50,HCC 2998,1020 nM
same,CC50,HCC 2998; [2],6.46 µM
same,TGI,HCC 2998; read-out: Log TGI (converted),2570 nM
same,GI50,HCT-116,20.9 nM
same,CC50,HCT-116; [2],6.92 µM
same,TGI,HCT-116; read-out: Log TGI (converted),871 nM
same,GI50,HCT-15,603 nM
same,CC50,HCT-15; [2],26.9 µM
same,TGI,HCT-15; read-out: Log TGI (converted),3.63 µM
same,IC50,[1],260 nM
